Sampled rows, rich in hits. Any-hit rate of the full collection: about 2.2%.
MT1-MMP act inh: blocks activation of human MT1-MMP; P50281; HT1080 RFP-PRO-GFP cells, GFP/RFP ratio fluorescence, overnight; percent of plate control window, DMSO zero; GFP/RFP ratio change, % at 20 µM; 0.061% of 360,000 active;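 active = GFP/RFP ratio change of at least 30% with cell ATP level not reduced by more than half and red fluorescence within 50% of control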
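Material – HT1080 RFP-PRO-GFP cells · Control set – DMSO wells and RFP-L50D-GFP cells · Incubation – overnight cell settling, then overnight compound exposure, 37 °C, 5% CO2 · Compound dosing – single-point 20 µM compound, 1% DMSO · Read-out – GFP/RFP fluorescence ratio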
Neddyl block: cullin neddylation inhibition. P61081+Q13564. TR-FRET cullin neddylation, biochemical. calls only at 25 µM. 0.58% of 360,000 active. AID 651699; in the data active = inhibition above about 36%
DDE Tn7 FP inh: inhibitors of Tn7 peptide binding to human fibrin DD(E). inhibition, % at 8.3 µM. FP displacement of FITC-Tn7 peptide from fibrin DD(E); 0% = median of compound wells per plate. 0.13% of 370,000 active. AID 720508. P02675;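 active = inhibition above the mean of compounds falling within the control limits plus 3 SD of them, cut at about 14% in these data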;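 also: 0% = plate median of compound wells and 100% = 10 µM Aha-Tn7 peptide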
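system = human fibrin DD(E) protein | quantity = DD(E) 2 µM final | medium = Tris/NaCl/CaCl2 buffer, pH 7.8 | also added = labelled Tn7 tracer, 0.1 µM | compound dosing = single point at 8.3 µM | timing = compound with protein 10 min, then 3 h after probe, room temperature | signal = FP measurement | benchmarks = Aha-Tn7 high control | repeats = one replicate per compound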
KLK7 zymogen act: proKLK7 (human) activation, primary screen; 0.9% of 370,000 active; activation, % at 7 µM; AID 652039; purified proKLK7, EDANS-DABCYL substrate fluorescence; 100% is mature enzyme control, 0% vehicle;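 active = activation above the mean of all tested compounds plus 3 SD, computed per campaign excluding outliers beyond control limits, cut at about 13% in these data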
Target sequence (P49862 whole entry, looked up): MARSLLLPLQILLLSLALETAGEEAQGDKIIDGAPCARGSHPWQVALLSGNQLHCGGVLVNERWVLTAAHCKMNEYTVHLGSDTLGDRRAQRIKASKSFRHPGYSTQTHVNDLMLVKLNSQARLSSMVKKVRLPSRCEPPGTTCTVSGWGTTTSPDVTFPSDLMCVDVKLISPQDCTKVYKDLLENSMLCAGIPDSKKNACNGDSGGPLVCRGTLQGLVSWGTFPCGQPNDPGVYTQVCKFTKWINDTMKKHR
DDE Tn6 FP inh: DD(E)-Tn6 binding inhibition, primary FP screen; P02675; Fibrin DD(E) TRITC-Tn6 fluorescence polarization displacement; inhibition, % at 8.3 µM; 0.21% of 370,000 active; AID 720509;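 active = inhibition above a per-campaign cutoff: mean of compounds within control limits plus 3 SD, cut at about 15% in these data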;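 also: 0% = median of all compound wells on the plate and 100% = blocking peptide control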
SKN-1 block: inhibitors of C. elegans SKN-1 | C. elegans VP596 Pgst-4::GFP/RFP ratio, acrylamide-induced, 24 h | inhibition, % at 21.8 µM | 0.49% of 360,000 active;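 active = interference check ratio from 0.5 to 1.5 plus GFP to RFP signal ratio inhibition reaching or exceeding a fixed threshold, cut at about 30% in these data, passing the limit was not always enough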
KLK7 act conf: confirmation of human kallikrein-7 zymogen activators | activation, % at 7 µM | purified proKLK7, EDANS-DABCYL substrate fluorescence; scaled: vehicle 0, mature enzyme 100 | 68% of 3,200 active | shares compounds with KLK7 zymogen act;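 active = activation, as change over the incubation, above the mean of all tested compounds plus 3 SD, cut at about 13% in these data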
EDANS-DABCYL int: fluorescence interference counter-screen for KLK7 activators. EDANS-DABCYL substrate fluorescence interference, no enzyme, 4 h; solvent 0%, active enzyme control 100%. shares compounds with KLK7 zymogen act. 80% of 3,200 active. activation, % at 7 µM;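 active = activation above the all-compound mean plus 3 SD, ignoring values outside control-based bounds, cut at about 4.8% in these data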;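 also: value is the 4 h activation minus the activation read at time zero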
EDANS interf: counter-screen for kallikrein-7 activators: EDANS-DABCYL interference, dose response; 20% of 250 active; shares compounds with KLK7 zymogen act; AID 720493; EC50, µM; EDANS-DABCYL peptide fluorescence interference, no enzyme;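 active = compounds that raise the fluorescence signal in this interference counterscreen, with EC50 at or below 10 µM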;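 also: intact quenched peptide substrate alone read at 355 nm excitation and 520 nm emission; signal is fluorescence gain from T0 to T4 after four hours at room temperature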
* = called active by the depositor.

O=C(NNC(=O)c1cc(-c2ccco2)nc2ccccc12)c1ccccc1 was read as MT1-MMP act inh 2, DDE Tn7 FP inh 4, KLK7 zymogen act 141*, DDE Tn6 FP inh -3, SKN-1 block 4, KLK7 act conf 51* and EDANS-DABCYL int 70*.
For CCCCCCCC1CC(CSc2ncn[nH]2)OC1=O (stereo not drawn) the results were MT1-MMP act inh 1, Neddyl block inactive, DDE Tn7 FP inh -3, KLK7 zymogen act 1, DDE Tn6 FP inh 3 and SKN-1 block 2.
`O=C1c2ccccc2NC(c2ccc(-c3cccs3)o2)N1O` (stereo not drawn) gave MT1-MMP act inh 1, DDE Tn7 FP inh 6, KLK7 zymogen act 19*, DDE Tn6 FP inh -4, SKN-1 block -1, KLK7 act conf 6 and EDANS-DABCYL int 7.4*.
COC(=O)C1=CNC=C(C(=O)OC)C1c1ccc(Cl)cc1 was read as MT1-MMP act inh -11, DDE Tn7 FP inh 0, KLK7 zymogen act 14*, DDE Tn6 FP inh -3, SKN-1 block 8, KLK7 act conf 81* and EDANS-DABCYL int 80*.
For Cc1cc(NCCN2CCOCC2)n2c(nc3ccccc32)c1C#N the results were MT1-MMP act inh 3, DDE Tn7 FP inh 5, KLK7 zymogen act 16*, DDE Tn6 FP inh -1, SKN-1 block 8, KLK7 act conf -97 and EDANS-DABCYL int -170.
`Cc1c(O)ccc2c(CN3CCN(CCO)CC3)cc(=O)oc12` gave MT1-MMP act inh -8, DDE Tn7 FP inh -4, KLK7 zymogen act 66*, DDE Tn6 FP inh -3, SKN-1 block 12, KLK7 act conf 68* and EDANS-DABCYL int 69*.
Screening COc1ccc(-c2cn3cccnc3n2)cc1NC(=O)c1cc(OC)c(OC)c(OC)c1 returned MT1-MMP act inh 9, DDE Tn7 FP inh 3, KLK7 zymogen act 5, DDE Tn6 FP inh -12 and SKN-1 block -2.
Screening O=C(Nc1ccc(N2CCCCC2)c(S(=O)(=O)Nc2ccccc2Cl)c1)c1cccnc1 returned MT1-MMP act inh 1, Neddyl block inactive, DDE Tn7 FP inh 5, KLK7 zymogen act 1, DDE Tn6 FP inh 4 and SKN-1 block 15.
For COC(=O)c1ccc(/C=N\NC(=O)c2c(C)nc3ccc(Cl)cn23)cc1 the results were MT1-MMP act inh -2, Neddyl block inactive and SKN-1 block -5.
O=S(=O)(c1cccc(-c2cn3cccnc3n2)c1)N1CCOCC1 was read as MT1-MMP act inh 6, DDE Tn7 FP inh -3, KLK7 zymogen act 30*, DDE Tn6 FP inh -1, SKN-1 block 17, KLK7 act conf 71* and EDANS-DABCYL int 67*.
Cc1cc(C)c(NC(=O)CNC(=O)c2cc(C3CC3)nc3c2cnn3C(C)C)c(C)c1 was read as MT1-MMP act inh 1, DDE Tn7 FP inh -9, KLK7 zymogen act 2, DDE Tn6 FP inh -3 and SKN-1 block -6.
`CCOC(=O)CNC(=O)N(C)[C@H]1C[C@H]2c3[nH]c4ccccc4c3CCN2C[C@H]1[C@H](C)O` gave MT1-MMP act inh -7, Neddyl block inactive, DDE Tn7 FP inh 8, KLK7 zymogen act 11, DDE Tn6 FP inh 7 and SKN-1 block 16.
O=C1CCCCCCCCCC/C(=N\O)CCCO1 was read as MT1-MMP act inh 0, Neddyl block inactive, DDE Tn7 FP inh -3, KLK7 zymogen act 0, DDE Tn6 FP inh -5 and SKN-1 block -35.
Screening O=C(CSc1nnc2ccc(-c3ccc(Br)cc3)nn12)NCC1CCCO1 (stereo not drawn) returned MT1-MMP act inh 2, Neddyl block inactive, DDE Tn7 FP inh 6, KLK7 zymogen act 3, DDE Tn6 FP inh 0 and SKN-1 block 11.
Cc1ccc(NC(=O)COC(=O)C2=COCCO2)c([N+](=O)[O-])c1 was read as MT1-MMP act inh 3, Neddyl block inactive, DDE Tn7 FP inh -1, KLK7 zymogen act 0, DDE Tn6 FP inh -1 and SKN-1 block -12.
`CCOC(=O)C1=C(C)NC(C)=C(C(=O)OCC)C1/C=C/c1ccccc1OC` gave MT1-MMP act inh -6, DDE Tn7 FP inh -3, KLK7 zymogen act -6, DDE Tn6 FP inh 8 and SKN-1 block 2.
NC(=O)c1ccsc1NC(=O)COC(=O)c1cc(Cl)ccc1O was read as MT1-MMP act inh 4, Neddyl block inactive, DDE Tn7 FP inh 4, KLK7 zymogen act 76*, DDE Tn6 FP inh -5, SKN-1 block -13, KLK7 act conf 90* and EDANS-DABCYL int 91*.
Screening CCN(CC)c1ccc(/C=N/NC(=O)c2ccc(Br)o2)cc1 returned MT1-MMP act inh 0, DDE Tn7 FP inh 9, KLK7 zymogen act -1, DDE Tn6 FP inh 3 and SKN-1 block -5.
COCCn1nnnc1CN(Cc1cc2cc(OC)c(OC)cc2[nH]c1=O)C1CCCC1 was read as MT1-MMP act inh 0, DDE Tn7 FP inh 3, KLK7 zymogen act 18*, DDE Tn6 FP inh 4, SKN-1 block 2, KLK7 act conf -11 and EDANS-DABCYL int -10.
Cc1oc2c(CN3CCCCC3C)c(O)ccc2c(=O)c1-c1ccccc1 (stereo not drawn) was read as MT1-MMP act inh -4, DDE Tn7 FP inh -5, KLK7 zymogen act 34*, DDE Tn6 FP inh -1, SKN-1 block 2, KLK7 act conf 47* and EDANS-DABCYL int 59*.
CN1/C(=N\O)c2cccc3cccc1c23 was read as MT1-MMP act inh -10, Neddyl block inactive, DDE Tn7 FP inh 8, KLK7 zymogen act 21*, DDE Tn6 FP inh -7, SKN-1 block -4, KLK7 act conf 40* and EDANS-DABCYL int 51*.
For Cc1cc(C)n2cc(CSc3ncn[nH]3)nc2n1 the results were MT1-MMP act inh -3, DDE Tn7 FP inh -2, KLK7 zymogen act 28*, DDE Tn6 FP inh 1, SKN-1 block 2, KLK7 act conf 8 and EDANS-DABCYL int 6.8*.

Source: PubChem
